Results as given in ChEMBL document CHEMBL4689842, “EUbOPEN Chemogenomics Library wave 1” (2021).

Test system: HEK-293T
Assay: Multiplex assay against HEK293T;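 for Population Tubulin-Different-Phenotype (%): share of the cells with healthy nuclei that show this phenotype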
Type: toxicity, cell-based
Conditions: human
Outline: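 On a CQ1 microscope at 37°C and 5% CO2, live cells were imaged after compound addition. They had been stained at seeding with Hoechst33342, BioTracker Green Microtubule Cytoskeleton Dye, MitoTracker Red and Annexin V Alexa Fluor 680. CellPathfinder machine-learning gating assigned cells to Hoechst high-intensity objects or normal cells, normal cells to healthy, pyknosed or fragmented nuclei, and pyknosed cells to mitotic or apoptotic. Tubulin, mitochondrial-mass and membrane-permeability phenotypes are per cents of healthy-nucleus cells.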

[1] = 12 h, 1 µM, compound concentration 1 uM, replicate 1
[2] = 12 h, 1 µM, compound concentration 1 uM, replicate 2
[3] = 12 h, 10 µM, compound concentration 10 uM, replicate 1
[4] = 12 h, 10 µM, compound concentration 10 uM, replicate 2
[5] = 24 h, 1 µM, compound concentration 1 uM, replicate 1
[6] = 24 h, 1 µM, compound concentration 1 uM, replicate 2
[7] = 24 h, 10 µM, compound concentration 10 uM, replicate 1
[8] = 24 h, 10 µM, compound concentration 10 uM, replicate 2
[9] = 48 h, 1 µM, compound concentration 1 uM, replicate 1
[10] = 48 h, 1 µM, compound concentration 1 uM, replicate 2
[11] = 48 h, 10 µM, compound concentration 10 uM, replicate 1
[12] = 48 h, 10 µM, compound concentration 10 uM, replicate 2

C=CC(=O)Nc1ccc2ncnc(Nc3ccc(OCc4cccc(F)c4)c(Cl)c3)c2c1.Cc1ccc(S(=O)(=O)O)cc1
Population Apoptotic (%) [1]: 52%
Population Fragmented Nuclei (%) [1]: 11%
Population Healthy Nuclei (%) [1]: 38%
Population Hoechst High Intensity Objects (%) [1]: 11%
Population Mitochondria Different-Phenotype (%) [1]: 75%
Population Mitotic Cells (%) [1]: 47%
Population Normal (%) [1]: 88%
Population Pyknosed Nuclei (%) [1]: 49%
Population Tubulin-Different-Phenotype (%) [1]: 39%
Total Cell Count [1]: 304
Population Apoptotic (%) [2]: 11%
Population Fragmented Nuclei (%) [2]: 6%
Population Healthy Nuclei (%) [2]: 45%
Population Hoechst High Intensity Objects (%) [2]: 2%
Population Membrane Permeable-Phenotype (%) [2]: 5%
Population Mitochondria Different-Phenotype (%) [2]: 26%
Population Mitotic Cells (%) [2]: 88%
Population Normal (%) [2]: 97%
Population Pyknosed Nuclei (%) [2]: 47%
Population Tubulin-Different-Phenotype (%) [2]: 24%
Total Cell Count [2]: 226
Population Apoptotic (%) [3]: 51%
Population Fragmented Nuclei (%) [3]: 10%
Population Healthy Nuclei (%) [3]: 38%
Population Hoechst High Intensity Objects (%) [3]: 12%
Population Membrane Permeable-Phenotype (%) [3]: 2%
Population Mitochondria Different-Phenotype (%) [3]: 82%
Population Mitotic Cells (%) [3]: 48%
Population Normal (%) [3]: 87%
Population Pyknosed Nuclei (%) [3]: 51%
Population Tubulin-Different-Phenotype (%) [3]: 44%
Total Cell Count [3]: 267
Population Apoptotic (%) [4]: 49%
Population Fragmented Nuclei (%) [4]: 22%
Population Healthy Nuclei (%) [4]: 21%
Population Hoechst High Intensity Objects (%) [4]: 8%
Population Membrane Permeable-Phenotype (%) [4]: 0%
Population Mitochondria Different-Phenotype (%) [4]: 27%
Population Mitotic Cells (%) [4]: 50%
Population Normal (%) [4]: 91%
Population Pyknosed Nuclei (%) [4]: 56%
Population Tubulin-Different-Phenotype (%) [4]: 27%
Total Cell Count [4]: 184
Population Apoptotic (%) [5]: 45%
Population Fragmented Nuclei (%) [5]: 11%
Population Healthy Nuclei (%) [5]: 41%
Population Hoechst High Intensity Objects (%) [5]: 15%
Population Membrane Permeable-Phenotype (%) [5]: 3%
Population Mitochondria Different-Phenotype (%) [5]: 61%
Population Mitotic Cells (%) [5]: 54%
Population Normal (%) [5]: 84%
Population Pyknosed Nuclei (%) [5]: 47%
Population Tubulin-Different-Phenotype (%) [5]: 39%
Total Cell Count [5]: 351
Population Apoptotic (%) [6]: 16%
Population Fragmented Nuclei (%) [6]: 7%
Population Healthy Nuclei (%) [6]: 63%
Population Hoechst High Intensity Objects (%) [6]: 2%
Population Membrane Permeable-Phenotype (%) [6]: 10%
Population Mitochondria Different-Phenotype (%) [6]: 19%
Population Mitotic Cells (%) [6]: 83%
Population Normal (%) [6]: 97%
Population Pyknosed Nuclei (%) [6]: 28%
Population Tubulin-Different-Phenotype (%) [6]: 30%
Total Cell Count [6]: 279
Population Apoptotic (%) [7]: 56%
Population Fragmented Nuclei (%) [7]: 11%
Population Healthy Nuclei (%) [7]: 41%
Population Hoechst High Intensity Objects (%) [7]: 16%
Population Mitochondria Different-Phenotype (%) [7]: 78%
Population Mitotic Cells (%) [7]: 43%
Population Normal (%) [7]: 83%
Population Pyknosed Nuclei (%) [7]: 47%
Population Tubulin-Different-Phenotype (%) [7]: 48%
Total Cell Count [7]: 262
Population Apoptotic (%) [8]: 48%
Population Fragmented Nuclei (%) [8]: 17%
Population Healthy Nuclei (%) [8]: 30%
Population Hoechst High Intensity Objects (%) [8]: 9%
Population Membrane Permeable-Phenotype (%) [8]: 2%
Population Mitochondria Different-Phenotype (%) [8]: 50%
Population Mitotic Cells (%) [8]: 51%
Population Normal (%) [8]: 90%
Population Pyknosed Nuclei (%) [8]: 52%
Population Tubulin-Different-Phenotype (%) [8]: 45%
Total Cell Count [8]: 161
Population Apoptotic (%) [9]: 44%
Population Fragmented Nuclei (%) [9]: 15%
Population Healthy Nuclei (%) [9]: 47%
Population Hoechst High Intensity Objects (%) [9]: 13%
Population Membrane Permeable-Phenotype (%) [9]: 4%
Population Mitochondria Different-Phenotype (%) [9]: 32%
Population Mitotic Cells (%) [9]: 55%
Population Normal (%) [9]: 86%
Population Pyknosed Nuclei (%) [9]: 37%
Population Tubulin-Different-Phenotype (%) [9]: 32%
Total Cell Count [9]: 430
Population Apoptotic (%) [10]: 4%
Population Fragmented Nuclei (%) [10]: 6%
Population Healthy Nuclei (%) [10]: 83%
Population Hoechst High Intensity Objects (%) [10]: 2%
Population Membrane Permeable-Phenotype (%) [10]: 11%
Population Mitochondria Different-Phenotype (%) [10]: 4%
Population Mitotic Cells (%) [10]: 96%
Population Normal (%) [10]: 97%
Population Pyknosed Nuclei (%) [10]: 10%
Population Tubulin-Different-Phenotype (%) [10]: 23%
Total Cell Count [10]: 512
Population Apoptotic (%) [11]: 51%
Population Fragmented Nuclei (%) [11]: 16%
Population Healthy Nuclei (%) [11]: 48%
Population Hoechst High Intensity Objects (%) [11]: 12%
Population Membrane Permeable-Phenotype (%) [11]: 5%
Population Mitochondria Different-Phenotype (%) [11]: 46%
Population Mitotic Cells (%) [11]: 48%
Population Normal (%) [11]: 87%
Population Pyknosed Nuclei (%) [11]: 35%
Population Tubulin-Different-Phenotype (%) [11]: 38%
Total Cell Count [11]: 339
Population Apoptotic (%) [12]: 60%
Population Fragmented Nuclei (%) [12]: 13%
Population Healthy Nuclei (%) [12]: 53%
Population Hoechst High Intensity Objects (%) [12]: 10%
Population Membrane Permeable-Phenotype (%) [12]: 8%
Population Mitochondria Different-Phenotype (%) [12]: 22%
Population Mitotic Cells (%) [12]: 40%
Population Normal (%) [12]: 89%
Population Pyknosed Nuclei (%) [12]: 32%
Population Tubulin-Different-Phenotype (%) [12]: 46%
Total Cell Count [12]: 187
